Reference: ChEMBL document CHEMBL1134580, “Novel hypotensive agents from Verbesina caracasana. 8. Synthesis and pharmacology of (3,4-dimethoxycinnamoyl)-N(1)-agmatine and synthetic analogues” (2001)

Assays:
Rattus norvegicus [1] = assay: Changes in systolic Blood pressure following iv administration at (4.12 umol/kg) anesthetized rats; assay type: functional
Method in brief: (§1)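 Adult male Wistar rats (280 ± 5 g) anesthetized with 10% (w/v) ethylurethane in saline, 1 mL/100 g ip. Trachea cannulated for spontaneous breathing, body temperature held at 37 °C, 60 min stabilization. Single iv injection into the femoral vein of a saline-dissolved drug, dose expressed as free base; n = 4 per drug. Aortic systolic/diastolic BP recorded via a femoral artery catheter and pressure transducer; peak change taken.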

Rattus norvegicus [2] = assay: Changes in diastolic Blood pressure following iv administration at (4.12 umol/kg) anesthetized rats; assay type: functional; method in brief: as §1
Rattus norvegicus [3] = assay: Changes in systolic Blood pressure following iv administration at (8 umol/kg) anesthetized rats; assay type: functional; method in brief: as §1
Rattus norvegicus [4] = assay: Changes in diastolic Blood pressure following iv administration at (8 umol/kg) anesthetized rats; assay type: functional; method in brief: as §1
Rattus norvegicus [5] = assay: Changes in diastolic blood pressure following iv administration at 4.12 umol/kg in anesthetized rats; assay type: functional, Artery; method in brief: as §1
Rattus norvegicus [6] = assay: Changes in systolic blood pressure following iv administration at 4.12 umol/kg in anesthetized rats; assay type: functional, Artery; method in brief: as §1
Rattus norvegicus [7] = assay: Changes in systolic Blood pressure following iv administration at (5 umol/kg) anesthetized rats; assay type: functional; method in brief: as §1
Rattus norvegicus [8] = assay: Changes in diastolic Blood pressure following iv administration at (5 umol/kg) anesthetized rats; assay type: functional; method in brief: as §1
Rattus norvegicus [9] = assay: Changes in systolic Blood pressure following iv administration at (25 umol/kg) anesthetized rats; assay type: functional; method in brief: as §1
Rattus norvegicus [10] = assay: Changes in diastolic Blood pressure following iv administration at (25 umol/kg) anesthetized rats; assay type: functional; method in brief: as §1
Rattus norvegicus [11] = assay: Changes in diastolic blood pressure following iv administration at (4.12 umol/kg) anesthetized rats; assay type: functional; method in brief: as §1
Rattus norvegicus [12] = assay: Changes in systolic blood pressure following iv administration at (4.12 umol/kg) anesthetized rats; assay type: functional; method in brief: as §1
Rattus norvegicus [13] = assay: Changes in diastolic blood pressure following iv administration at (12 umol/kg)anesthetized rats; assay type: functional; method in brief: as §1
Rattus norvegicus [14] = assay: Changes in systolic blood pressure following iv administration at (12 umol/kg)anesthetized rats; assay type: functional; method in brief: as §1

Molecule `COc1ccc(/C=C/C(=O)NCCCCCN=C(N)N)cc1OC.CS(=O)(=O)O` has a Blood pressure (Rattus norvegicus [1]) of -17 mmHg and a Blood pressure (Rattus norvegicus [2]) of -27 mmHg.

Work on `COc1ccc(/C=C/C(=O)NCCN=C(N)N)cc1OC.CS(=O)(=O)O` yielded a Blood pressure (Rattus norvegicus [1]) of -29 mmHg and a Blood pressure (Rattus norvegicus [2]) of -33 mmHg.

`COc1ccc(C(=O)NCCCC/N=C(\N)NCC=C(C)C)cc1.CS(=O)(=O)O` was tested, and the Blood pressure (Rattus norvegicus [1]) was -28 mmHg and the Blood pressure (Rattus norvegicus [2]) was -31 mmHg.

`COC(=O)[C@H]1[C@H]2C[C@@H]3c4[nH]c5cc(OC)ccc5c4CCN3C[C@H]2C[C@@H](OC(=O)c2cc(OC)c(OC)c(OC)c2)[C@@H]1OC` [RESERPINE] was tested, and the Blood pressure (Rattus norvegicus [3]) was -34 mmHg and the Blood pressure (Rattus norvegicus [4]) was -27 mmHg.

With `COc1ccc(/C=C/C(=O)NCCCN=C(N)N)cc1OC.CS(=O)(=O)O` the Blood pressure (Rattus norvegicus [1]) was -24 mmHg and the Blood pressure (Rattus norvegicus [2]) was -28 mmHg.

Molecule `COc1ccc(/C=C/C(=O)NCCCCN=C(N)N)cc1OC.CS(=O)(=O)O` has a Blood pressure (Rattus norvegicus [5]) of -30 mmHg and a Blood pressure (Rattus norvegicus [6]) of -21 mmHg.

Work on `COc1ccc(Cc2nccc3cc(OC)c(OC)cc23)cc1OC` [PAPAVERINE] yielded a Blood pressure (Rattus norvegicus [7]) of -21 mmHg and a Blood pressure (Rattus norvegicus [8]) of -16 mmHg.

`N=C(N)NCCN1CCCCCCC1` [GUANETHIDINE] was tested, and the Blood pressure (Rattus norvegicus [9]) was -32 mmHg and the Blood pressure (Rattus norvegicus [10]) was -23 mmHg.

`COc1ccc(/C=C/C(=O)NCCCCCCN=C(N)N)cc1OC.CS(=O)(=O)O` gave a Blood pressure (Rattus norvegicus [11]) of -36 mmHg and a Blood pressure (Rattus norvegicus [12]) of -14 mmHg.

With `C[N+](C)(C)CCCCCC[N+](C)(C)C.[Cl-].[Cl-]` [HEXAMETHONIUM CHLORIDE] the Blood pressure (Rattus norvegicus [13]) was -30 mmHg and the Blood pressure (Rattus norvegicus [14]) was -46 mmHg.

Molecule `COc1ccc(C=CC(=O)NCCCCN=C(N)N)cc1OC` has a Blood pressure (Rattus norvegicus [1]) of -12 mmHg and a Blood pressure (Rattus norvegicus [2]) of -10 mmHg.
